ChEMBL document CHEMBL4371061, “Identification of novel triazole inhibitors of Wnt/β-catenin signaling based on the Niclosamide chemotype” (Bioorg Med Chem Lett, 2019)
Active and inactive are the calls of the source. The rule behind the calls is not given here.

Experiments:
Homo sapiens [1] = organism: Homo sapiens; test: Inhibition of Wnt/beta-catenin signaling pathway in human HCT116 whole cell lysate harboring beta-catenin mutation assessed as reduction in c-Myc protein expression at 5 uM after 18 hrs by Western blot analysis relative to control; assay type: subcellular
How it was run: (§1)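 Cells were treated with 5 μM compound in DMSO, or DMSO alone, for 18 h. Cytosolic fraction and whole-cell lysate were immunoblotted for target proteins with β-actin as loading control. Band levels were normalized to β-actin and expressed as percent of the DMSO-treated control.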

[2] = Inhibition of Wnt3A-stimulated Wnt/beta-catenin pathway in HEK293 cells transfected with p8xTOPFlash, Renilla luciferase plasmid pRL-TK and pLKO.1 after 8 hrs by Dual topflash luciferase reporter gene assay; assay type: cell-based; conditions: Homo sapiens, HEK293, 8 h
How it was run: (§2)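 HEK293 cells stably carrying a TOPFlash luciferase reporter and a Renilla luciferase control were stimulated with Wnt3A-conditioned medium and given DMSO or compound (0.04–10 μM) for 8 h. Wnt3A plus DMSO was set as 100%. IC50 was fit from mean ± SEM, n 3. Percent inhibition at the two highest concentrations was given when no full curve was obtained.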

Homo sapiens [3] = organism: Homo sapiens; test: Inhibition of Wnt/beta-catenin signaling pathway in human HCT116 whole cell lysate harboring beta-catenin mutation assessed as reduction in cyclin D1 protein expression at 5 uM after 18 hrs by Western blot analysis relative to control; assay type: subcellular; how it was run: as §1
SW480 [4] = test: Inhibition of Wnt/beta-catenin signaling pathway in human SW480 cells cytosol lysate harboring APC mutation assessed as reduction in beta-catenin protein expression at 5 uM after 18 hrs by Western blot analysis relative to control; assay type: subcellular; how it was run: as §1
Homo sapiens [5] = organism: Homo sapiens; test: Inhibition of Wnt/beta-catenin signaling pathway in human HCT116 whole cell lysate harboring beta-catenin mutation assessed as reduction in survivin protein expression at 5 uM after 18 hrs by Western blot analysis relative to control; assay type: subcellular; how it was run: as §1
[6] = target: Frizzled-1 (Homo sapiens) (UniProt Q9UP38); test: Induction of GFP-tagged Fzd1 (unknown origin) internalization expressed in human U2OS cells at 12.5 after 6 hrs by confocal microscopic method relative to control; assay type: cell-based
How it was run: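 U2OS cells stably expressing Frizzled1-GFP were exposed to compound for 6 h, fixed and imaged by confocal microscopy. Punctate was scored visually against DMSO control: similar to control = 0, trace = 1, moderate = 3, strong = 5.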

SW480 [7] = test: Inhibition of Wnt/beta-catenin signaling pathway in human SW480 whole cell lysate harboring APC mutation assessed as reduction in c-Myc protein expression at 5 uM after 18 hrs by Western blot analysis relative to control; assay type: subcellular; how it was run: as §1
Homo sapiens [8] = organism: Homo sapiens; test: Inhibition of Wnt/beta-catenin signaling pathway in human HCT116 cells cytosol lysate harboring beta-catenin mutation assessed as reduction in beta-catenin protein expression at 5 uM after 18 hrs by Western blot analysis relative to control; assay type: subcellular; how it was run: as §1
SW480 [9] = test: Inhibition of Wnt/beta-catenin signaling pathway in human SW480 whole cell lysate harboring APC mutation assessed as reduction in survivin protein expression at 5 uM after 18 hrs by Western blot analysis relative to control; assay type: subcellular; how it was run: as §1
Homo sapiens [10] = organism: Homo sapiens; test: Inhibition of Wnt/beta-catenin signaling pathway in human HCT116 cells cytosol lysate harboring beta-catenin mutation assessed as reduction in Axin2 protein expression at 5 uM after 18 hrs by Western blot analysis relative to control; assay type: subcellular; how it was run: as §1
SW480 [11] = test: Inhibition of Wnt/beta-catenin signaling pathway in human SW480 whole cell lysate harboring APC mutation assessed as reduction in cyclin D1 protein expression at 5 uM after 18 hrs by Western blot analysis relative to control; assay type: subcellular; how it was run: as §1
SW480 [12] = test: Inhibition of Wnt/beta-catenin signaling pathway in human SW480 cells cytosol lysate harboring APC mutation assessed as reduction in Axin2 protein expression at 5 uM after 18 hrs by Western blot analysis relative to control; assay type: subcellular; how it was run: as §1
Homo sapiens [13] = organism: Homo sapiens; test: Inhibition of Wnt/beta-catenin signaling pathway in human HCT116 whole cell lysate harboring beta-catenin mutation assessed as reduction in survivin protein expression at 5 to 10 uM after 18 hrs by Western blot analysis; assay type: subcellular
Homo sapiens [14] = organism: Homo sapiens; test: Inhibition of Wnt/beta-catenin signaling pathway in human HCT116 cells cytosol lysate harboring beta-catenin mutation assessed as reduction in beta-catenin protein expression at 5 to 10 uM after 18 hrs by Western blot analysis; assay type: subcellular
Homo sapiens [15] = organism: Homo sapiens; test: Inhibition of Wnt/beta-catenin signaling pathway in human HCT116 cells cytosol lysate harboring beta-catenin mutation assessed as reduction in Axin2 protein expression at 5 to 10 uM after 18 hrs by Western blot analysis; assay type: subcellular
Homo sapiens [16] = organism: Homo sapiens; test: Inhibition of Wnt/beta-catenin signaling pathway in human HCT116 whole cell lysate harboring beta-catenin mutation assessed as reduction in survivin protein expression at 5 to 10 uM after 18 hrs by Western blot analysis
Homo sapiens [17] = organism: Homo sapiens; test: Inhibition of Wnt/beta-catenin signaling pathway in human HCT116 whole cell lysate harboring beta-catenin mutation assessed as reduction in c-Myc protein expression at 5 to 10 uM after 18 hrs by Western blot analysis; assay type: subcellular
HEK293 [18] = test: Inhibition of Wnt3A-stimulated Wnt/beta-catenin pathway in HEK293 cells transfected with p8xTOPFlash, Renilla luciferase plasmid pRL-TK and pLKO.1 assessed as residual activity at 10 uM after 8 hrs by Dual topflash luciferase reporter gene assay relative to control; assay type: cell-based; conditions: Homo sapiens; how it was run: as §2
HEK293 [19] = test: Inhibition of Wnt3A-stimulated Wnt/beta-catenin pathway in HEK293 cells transfected with p8xTOPFlash, Renilla luciferase plasmid pRL-TK and pLKO.1 at 5 uM after 8 hrs by Dual topflash luciferase reporter gene assay relative to control; assay type: cell-based; conditions: Homo sapiens; how it was run: as §2
HEK293 [20] = test: Inhibition of Wnt3A-stimulated Wnt/beta-catenin pathway in HEK293 cells transfected with p8xTOPFlash, Renilla luciferase plasmid pRL-TK and pLKO.1 at 10 uM after 8 hrs by Dual topflash luciferase reporter gene assay relative to control; assay type: cell-based; conditions: Homo sapiens; how it was run: as §2

Frizzled-1 (Homo sapiens), sequence (Q9UP38 70-647 limits assumed): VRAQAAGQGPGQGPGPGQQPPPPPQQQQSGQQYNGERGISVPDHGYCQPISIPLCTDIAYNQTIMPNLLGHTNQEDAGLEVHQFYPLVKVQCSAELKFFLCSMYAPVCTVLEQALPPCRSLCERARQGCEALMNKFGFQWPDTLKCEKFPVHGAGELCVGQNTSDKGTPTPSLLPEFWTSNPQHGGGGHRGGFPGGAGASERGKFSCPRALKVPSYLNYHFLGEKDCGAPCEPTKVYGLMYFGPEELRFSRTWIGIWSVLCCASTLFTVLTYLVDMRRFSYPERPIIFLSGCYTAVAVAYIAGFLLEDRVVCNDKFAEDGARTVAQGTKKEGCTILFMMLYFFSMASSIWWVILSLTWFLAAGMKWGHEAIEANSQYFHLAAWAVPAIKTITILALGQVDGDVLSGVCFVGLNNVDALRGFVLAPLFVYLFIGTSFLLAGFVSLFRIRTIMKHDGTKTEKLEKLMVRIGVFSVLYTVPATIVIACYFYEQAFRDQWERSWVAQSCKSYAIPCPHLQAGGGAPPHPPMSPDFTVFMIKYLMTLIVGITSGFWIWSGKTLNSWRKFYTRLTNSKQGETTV

Row | Compound | inhibition (Homo sapiens [1]) | IC50 [2] | inhibition (Homo sapiens [3]) | inhibition (SW480 [4]) | inhibition (Homo sapiens [5]) | score [6] | inhibition (SW480 [7]) | inhibition (Homo sapiens [8]) | inhibition (SW480 [9]) | inhibition (Homo sapiens [10]) | inhibition (SW480 [11]) | inhibition (SW480 [12]) | inhibition (Homo sapiens [13]) | inhibition (Homo sapiens [14]) | inhibition (Homo sapiens [15]) | inhibition (Homo sapiens [16]) | inhibition (Homo sapiens [17]) | Activity (HEK293 [18]) | inhibition (HEK293 [19]) | inhibition (HEK293 [20])
1 | Oc1ccc(Cl)cc1-c1nnc(-c2ccc(C(F)(F)F)cc2)[nH]1 | 3% | 2.88 µM | 17% | 72% | 44% | 2 | 2% | 6% | 56% | 68% | 76% | 58% |  |  |  |  |  |  |  | 
2 | Oc1ccc(Cl)cc1-c1nnc(-c2ccccc2)[nH]1 |  | 4.02 µM |  |  |  | 0 |  |  |  |  |  |  | Active | Active | Active | Active | Active |  |  | 
3 | O=[N+]([O-])c1ccc(-c2nnc(-c3cc(Cl)ccc3O)[nH]2)c(Cl)c1 | 3% | 1.84 µM | 22% | 69% | 38% | 5 | 4% | 34% | 43% | 68% | 57% | 47% |  |  |  |  |  |  |  | 
4 | Oc1ccc(Cl)cc1-c1nnc(-c2ccc(F)cc2)[nH]1 |  | 1.91 µM |  |  |  | 1 |  |  |  |  |  |  |  |  |  |  |  |  |  | 
5 | O=C(Nc1ccc([N+](=O)[O-])cc1Cl)c1cc(Cl)ccc1O [NICLOSAMIDE] | 1% | 0.34 µM | 28% | 74% | 44% | 5 | 3% | 46% | 41% | 35% | 45% | 29% |  |  |  |  |  |  |  | 
6 | O=C(NC(=O)c1cc(Cl)ccc1O)c1ccc([N+](=O)[O-])cc1 |  |  |  |  |  | 0 |  |  |  |  |  |  |  |  |  |  |  | 153% |  | 
7 | O=[N+]([O-])c1ccc(-c2nnc(-c3cc(Cl)ccc3O)[nH]2)cc1 | 2% | 1.41 µM | 20% | 67% | 38% | 4 | 2% | 59% | 38% | 75% | 70% | 44% |  |  |  |  |  |  |  | 
8 | COc1ccc(-c2nnc(-c3cc(Cl)ccc3O)[nH]2)cc1 |  |  |  |  |  | 0 |  |  |  |  |  |  |  |  |  |  |  |  | 14% | 60%
9 | O=C(NCc1ccc([N+](=O)[O-])cc1)c1cc(Cl)ccc1O |  |  |  |  |  | 0 |  |  |  |  |  |  |  |  |  |  |  |  | 3% | 43%
